Laboratory results reported in paper PMC8798964 (Translational Cancer Research, 2021).
Read-outs that look alike come from different tables or passages of the source.

What was measured:
SU-DHL-6 cells = experiment: Apoptosis assay; format: cell-based
Procedure, shortened: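 SU-DHL-6 cells kept in RPMI 1640 with 10% heat-inactivated FBS and penicillin/streptomycin at 37 °C, 5% CO2. Seeded at 4×10^5/mL and left 24 h, then exposed to one of three concentrations of test compound, or DMSO control, for 24 or 48 h. Stained with Annexin V/7-AAD and read by flow cytometry. Live, early apoptotic and late apoptotic/dead populations counted.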

[1] = Pharmacokinetic study: plasma and brain concentration after a single oral dose; format: in vivo, SD rats; conditions: for Kp: male, SD, rat, brain/plasma, po
Procedure, shortened: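 Male SD rats (219.0–260.5 g), fasted overnight until 4 h post-dose, given one oral dose of 10, 15 or 55 mg/kg depending on compound. n=3 per time point (0.25–24 h). Jugular blood in K2EDTA; plasma by spinning at 4 °C. Brains taken after decapitation, homogenised in 3-fold saline. Samples precipitated with acetonitrile plus internal standards, then LC-MS/MS. Brain/plasma ratio calculated at Cmax.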

[2] = Ibrutinib concentration in CSF of a PCNSL patient; format: in vivo; conditions: human, po, 560 mg
PCNSL = conditions: cited from earlier work
[3] = phase II, monotherapy 560 mg/day, intent-to-treat analysis

C=CC(=O)N1CCC[C@@H](n2nc(-c3ccc(Oc4ccccc4)cc3)c3c(N)ncnc32)C1 [ibrutinib]
Induction of apoptosis (SU-DHL-6 cells; SU-DHL-6, 0.5 µM): not observed
Induction of apoptosis (SU-DHL-6 cells; SU-DHL-6, 5 µM, 24 and 48 hours): subtle
Induction of apoptosis (SU-DHL-6 cells; SU-DHL-6, 50 µM, 24 and 48 hours): prominent
Kp [1]: 0.098
concentration at 2 h [2]: 0.309 ng/mL
Disease control rate (PCNSL; phase II, monotherapy 560 mg/day, evaluable patients): 70%
Disease control rate (PCNSL; [3]): 62%
Stable diseases (PCNSL; [3]): 10%
Objective response rate (ORR) (PCNSL; recurrent PCNSL patients, single drug, two clinical trials): 50–70%
Clinical responses (PCNSL; refractory and recurrent PCNSL, 10 of 13 patients): 77%
Patients who achieved CR (PCNSL; refractory and recurrent PCNSL, cohort of 13): five

CC#CC(=O)N1CC[C@@H](n2c(=O)n(-c3ccc(Oc4ccccc4)cc3)c3c(N)ncnc32)C1 [tirabrutinib]
Induction of apoptosis (SU-DHL-6 cells; SU-DHL-6, three concentrations, 24 or 48 hours): only induced when cells were treated with high dose tirabrutinib for a relatively longer period of time (50 µM, 48 h)
Kp [1]: 0.085
ORR rate (PCNSL; phase I/II trial, relapsed/refractory PCNSL patients): 64%

C=CC(=O)N1CCC([C@@H]2CCNc3c(C(N)=O)c(-c4ccc(Oc5ccccc5)cc4)nn32)CC1 [zanubrutinib]
Pro-apoptosis effect (SU-DHL-6 cells; SU-DHL-6, 50 µM, after another 24 hours (48 h)): maintained
Induction of apoptosis (SU-DHL-6 cells; SU-DHL-6, 24 hours, 0.5 µM or higher): good ability in inducing cell apoptosis
Induction of apoptosis (SU-DHL-6 cells; SU-DHL-6, lower concentration, after another 24 hours (48 h)): cells recovered from apoptosis
Unbound concentration in brain ([1]; SD rats, 15 mg/kg orally, 4 hours after administration): below the limit of detection
Kp [1]: 0.035
